In ChEMBL document CHEMBL1132972, “Pyrrolidine inhibitors of human cytosolic phospholipase A(2)” (J Med Chem, 2000) one finds IC50 data, which are given here for 19 compounds.

Experiment [1] relates to THP-1. As to the kind of experiment: Inhibition of arachidonic acid production from THP-1 cells stimulated with A-23187 using cellular assay. It is filed as functional, cell-based. As to conditions: Homo sapiens. In a few lines: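 DMSO-differentiated THP-1 cells (1.3% DMSO for 2 days in RPMI 1640/10% FCS), washed with PBS, held in Hanks' saline pH 7.6 plus 0.1% BSA. Preincubated with inhibitor 15 min at 37 °C, then stimulated with 3 µM calcium ionophore A23187 for 20 min at 37 °C. Arachidonic acid release measured; IC50, mean ± SD, n=3 independent determinations.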

For experiment [2], the system named is THP-1. As to the kind of experiment: Effect of pyrrolidine derivatives on production of eicosanoids from THP-1 cells stimulated with A-23187 using cellular assay on PGE-2, LTC-4. The format is functional, cell-based. Conditions: Homo sapiens. The method, boiled down:
(§1)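 THP-1 cells grown in RPMI 1640 with 10% FCS, differentiated with 1.3% DMSO for 2 days, PBS-washed, suspended in Hanks' saline pH 7.6 with 0.1% BSA. Inhibitor preincubation 15 min at 37 °C, then 3 µM A23187 for 20 min at 37 °C. Stopped on ice; supernatant LTC4 and PGE2 measured by radio immunoassay and enzyme immunoassay. IC50, mean ± SD of three independent determinations.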

Experiment [3] relates to THP-1. As to the kind of experiment: Effect on production of eicosanoids from THP-1 cells stimulated with A-23187 using cellular assay on PGE-2, LTC-4. The format is functional, cell-based. Conditions: Homo sapiens. In a few lines: as §1
In experiment [4] the target is T1, Cytosolic phospholipase A2 (Homo sapiens, UniProt P47712).
T1 sequence (P47712 whole entry): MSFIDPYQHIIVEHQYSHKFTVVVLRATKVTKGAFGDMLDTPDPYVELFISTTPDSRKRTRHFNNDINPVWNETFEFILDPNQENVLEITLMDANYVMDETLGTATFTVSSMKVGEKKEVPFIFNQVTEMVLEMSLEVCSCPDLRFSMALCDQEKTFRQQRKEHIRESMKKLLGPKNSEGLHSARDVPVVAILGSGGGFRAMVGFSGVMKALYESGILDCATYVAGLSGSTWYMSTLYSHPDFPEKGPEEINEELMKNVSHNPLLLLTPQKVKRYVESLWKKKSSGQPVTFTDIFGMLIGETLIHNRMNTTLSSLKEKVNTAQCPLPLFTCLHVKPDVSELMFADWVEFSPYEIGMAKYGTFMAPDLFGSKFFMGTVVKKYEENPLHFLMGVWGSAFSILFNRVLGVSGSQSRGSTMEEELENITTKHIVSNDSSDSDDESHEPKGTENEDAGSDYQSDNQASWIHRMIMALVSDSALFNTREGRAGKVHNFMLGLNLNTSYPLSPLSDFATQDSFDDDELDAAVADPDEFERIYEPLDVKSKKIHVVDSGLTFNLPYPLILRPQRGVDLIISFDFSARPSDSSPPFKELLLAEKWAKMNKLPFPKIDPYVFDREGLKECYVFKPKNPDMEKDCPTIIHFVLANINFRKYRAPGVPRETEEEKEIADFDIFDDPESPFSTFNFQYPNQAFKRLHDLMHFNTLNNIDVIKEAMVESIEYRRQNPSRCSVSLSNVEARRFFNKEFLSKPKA
Briefly: Inhibition of Human cPLA2 alpha using Enzyme assay(PC/DOG assay).

In experiment [5] the test system is THP-1. As to the kind of experiment: Effect on production of eicosanoids from THP-1 cells stimulated with A-23187 using cellular assay on PGE-2. The format is functional, cell-based. Conditions: Homo sapiens. In a few lines:
as §1

Experiment [6] relates to THP-1. Briefly: Effect of pyrrolidine derivatives on production of eicosanoids from THP-1 cells stimulated with A-23187 using cellular assay on LTC-4. It is filed as functional, cell-based. As to conditions: Homo sapiens. In a few lines:
as §1

Bounds are passed on as bounds.

The term IC50 denotes the concentration needed to halve the response being measured. As for `COc1ccc2c(c1)c(CC(=O)O)c(C)n2C(=O)c1ccc(Cl)cc1` [INDOMETHACIN], the IC50 in the experiment on THP-1 [1] is above 10000 nM; with THP-1 [2] it was above 10000 nM; in the experiment with THP-1 [3], 3.6 nM.
`O=C1NC(=O)/C(=C/c2ccc(C(=O)NC[C@@H]3C[C@@H](OCc4ccccc4-c4ccccc4)CN3C(=O)c3cccc(C(=O)c4ccccc4)c3)cc2)S1`: the IC50 in the experiment with THP-1 [1] is 5900 nM; in experiment [4], above 10000 nM.
Take `O=C1NC(=O)/C(=C/c2ccc(C(=O)NC[C@@H]3C[C@@H](OCc4ccccc4-c4ccccc4)CN3C(=O)c3ccccc3C(=O)c3ccccc3)cc2)S1`: the IC50 in the experiment with THP-1 [1] worked out at 670 nM; in experiment [4], 165 nM; with THP-1 [5], 410 nM; in the experiment on THP-1 [6], 370 nM.
`O=C1NC(=O)/C(=C/c2ccc(C(=O)NC[C@@H]3C[C@@H](SCc4ccccc4-c4ccccc4)CN3C(=O)c3ccccc3C(=O)c3ccc(F)cc3)cc2)S1` displayed a half-inhibitory concentration (IC50) in the experiment on THP-1 [1] of 250 nM.
For `CC(C)Cc1cccc(Br)c1O[C@@H]1C[C@@H](CNC(=O)c2ccc(/C=C3\SC(=O)NC3=O)cc2)N(C(=O)c2ccccc2C(=O)c2ccc(F)cc2F)C1`, the IC50 amounted to 220 nM in the experiment with THP-1 [1] and 22 nM in experiment [4].
Taken in the same sequence, the figures for `CC(C)Cc1cccc(-c2ccccc2C(C)C)c1O[C@@H]1C[C@@H](CNC(=O)c2ccc(/C=C3\SC(=O)NC3=O)cc2)N(C(=O)c2ccccc2C(=O)c2ccc(F)cc2F)C1` were 55 nM and 2.1 nM.
Turning to `CC(C)CN(Cc1ccccc1-c1ccccc1)[C@@H]1C[C@@H](CNC(=O)c2ccc(/C=C3\SC(=O)NC3=O)cc2)N(C(=O)c2ccccc2C(=O)c2ccc(F)cc2)C1`, the IC50 is 180 nM in the experiment on THP-1 [1] and 21 nM in experiment [4].
The matching figures for `CC(C)Cc1cccc(-c2ccccc2C(C)C)c1O[C@@H]1C[C@@H](CNC(=O)c2ccc(/C=C3\SC(=O)NC3=O)cc2)N(C(=O)c2ccccc2C(=O)c2ccc(F)cc2)C1`: 92 nM and 5.3 nM.
Consider `CC(C)CN(Cc1ccccc1-c1ccccc1)[C@@H]1C[C@@H](CNC(=O)/C=C/c2ccc(/C=C3\SC(=O)NC3=O)cc2)N(C(=O)c2ccccc2C(=O)c2ccc(F)cc2)C1`, for which, in the experiment with THP-1 [1], the IC50 amounted to 52 nM.
For the compound `O=C1NC(=S)S/C1=C\c1ccc(C(=O)NC[C@@H]2C[C@@H](SCc3ccccc3-c3ccccc3)CN2C(=O)c2ccccc2C(=O)c2ccc(F)cc2)cc1`, the half-maximal inhibitory concentration (IC50) came out at 400 nM in the experiment with THP-1 [1] and 72 nM in experiment [4].
Consider `CC(C)CN(Cc1ccccc1-c1ccccc1)[C@@H]1C[C@@H](CNC(=O)/C=C/c2ccc(/C=C3\SC(=O)NC3=O)cc2)N(C(=O)c2ccccc2C(=O)c2ccc(F)cc2F)C1`, for which the IC50 with THP-1 [1] came out at 22 nM; in the experiment with THP-1 [2], 13 nM; in the experiment on THP-1 [3], 31 nM.
For the compound `CC(C)Cc1cccc(Br)c1O[C@@H]1C[C@@H](CNC(=O)c2ccc(/C=C3\SC(=O)NC3=O)cc2)N(C(=O)c2ccccc2C(=O)c2ccc(F)cc2)C1`, the values for the IC50 (in the experiment on THP-1 [1]; in experiment [4]) were 300 nM and 38 nM, respectively.
The matching figures for `O=C1NC(=S)S/C1=C\c1ccc(C(=O)NC[C@@H]2C[C@@H](Oc3ccccc3-c3ccccc3)CN2C(=O)c2ccccc2C(=O)c2ccc(F)cc2)cc1`: 660 nM and 83 nM.
In the case of `O=C1NC(=O)/C(=C/c2ccc(C(=O)NC[C@@H]3C[C@@H](OCc4ccccc4-c4ccccc4)CN3C(=O)c3ccccc3C(=O)c3ccc(F)cc3)cc2)S1`, the IC50 in the experiment on THP-1 [1] turned out to be 320 nM; in experiment [4], 78 nM; with THP-1 [2] it was 260 nM; in the experiment on THP-1 [3], 260 nM.
Turning to `O=C1NC(=O)/C(=C/c2ccc(C(=O)NC[C@@H]3C[C@@H](Oc4ccccc4-c4ccccc4)CN3C(=O)c3ccccc3C(=O)c3ccc(F)cc3)cc2)S1`, the half-maximal inhibitory concentration (IC50) came out at 310 nM in the experiment with THP-1 [1] and 210 nM in the experiment on THP-1 [5].
On to `O=C1NC(=S)S/C1=C\c1ccc(C(=O)NC[C@@H]2C[C@@H](OCc3ccccc3-c3ccccc3)CN2C(=O)c2ccccc2C(=O)c2ccc(F)cc2)cc1`, for which the results for the IC50 (in the experiment on THP-1 [1]; in experiment [4]) were 700 nM and 90 nM, respectively.
The matching figures for `O=C1NC(=O)/C(=C/c2ccc(C(=O)NC[C@@H]3C[C@@H](OCc4ccccc4-c4ccccc4)CN3C(=O)c3ccc(C(=O)c4ccccc4)cc3)cc2)S1`: 5500 nM and above 10000 nM.
The matching figures for `CC(C)CN(Cc1ccccc1-c1ccccc1)[C@@H]1C[C@@H](CNC(=O)c2ccc(/C=C3\SC(=O)NC3=O)cc2)N(C(=O)c2ccccc2C(=O)c2ccc(F)cc2F)C1`: 47 nM and 6.2 nM.
With `O=C1NC(=O)/C(=C/c2ccc(C(=O)NC[C@@H]3C[C@@H](OCc4ccccc4-c4ccccc4)CN3C(=O)c3ccccc3C(=O)c3ccc(F)cc3F)cc2)S1`, the IC50 with THP-1 [1] stood at 230 nM; in experiment [4] it was 49 nM.
